These results are taken from ChEMBL document CHEMBL2062449, “Eco-friendly synthesis and biological evaluation of substituted pyrano[2,3-c]pyrazoles” (Bioorg Med Chem Lett, 2012).

Assay [1] deals with Staphylococcus aureus. Briefly: Antibacterial activity against Staphylococcus aureus after 18 to 24 hrs by broth microdilution method. The assay is classed as functional. A general note: Dilution methods test growth across graded concentrations, often in twofold steps.
Assay [2] concerns MCF7. The experiment in a line: Cytotoxicity against estrogen receptor-positive human MCF7 cells assessed as inhibition of cell proliferation at 2 ug/ml after 24 hrs by MTT assay. The assay is classed as functional. As to conditions: MCF7, 24 h. An outline of the steps:
(§1)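 MTT assay on MCF-7 human breast cancer cells, Taxol as reference; percentage inhibition of cell proliferation read at graded concentrations from 0.1 to 50 μg/mL (typically five or six levels per compound); IC50 in μg/mL derived from the inhibition series.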
For orientation: Tetrazolium dyes change colour on reduction, which living cells bring about.

Assay [3] concerns MCF7. Briefly: Cytotoxicity against estrogen receptor-positive human MCF7 cells assessed as inhibition of cell proliferation after 24 hrs by MTT assay. The assay is classed as functional, cell-based. Conditions: Homo sapiens, MCF7, 24 h; read-out: IC50. An outline of the steps: as §1
In assay [4] the test system is Rattus norvegicus. The experiment in a line: Antiinflammatory activity in Wistar rat assessed as protection against carrageenan-induced paw edema at 100 mg/kg, po administered 1 hr before carrageenan challenge measured after 2 hrs. The assay is classed as functional. Background: In the carrageenan paw model, swelling and tenderness develop within hours.
Assay [5] deals with Staphylococcus aureus. The experiment in a line: Antibacterial activity against Staphylococcus aureus at […] after 24 hrs by agar diffusion method. The assay is classed as functional. Put shortly: (§2)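 Single-concentration antibacterial screen at 100 μg/50 μL per test against the standard bacterial strains.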
The subject of assay [6] is Pseudomonas aeruginosa. The experiment in a line: Antibacterial activity against Pseudomonas aeruginosa after 18 to 24 hrs by broth microdilution method. The assay is classed as functional.
The subject of assay [7] is Rattus norvegicus. The experiment in a line: Antiinflammatory activity in Wistar rat assessed as protection against carrageenan-induced paw edema at 100 mg/kg, po administered 1 hr before carrageenan challenge measured after 30 mins. The assay is classed as functional.
Assay [8] has as its system MCF7. Briefly: Cytotoxicity against estrogen receptor-positive human MCF7 cells assessed as inhibition of cell proliferation at 4 ug/ml after 24 hrs by MTT assay. The assay is classed as functional. As to conditions: MCF7, 24 h. Put shortly: as §1
Assay [9] concerns Bacillus subtilis. The experiment in a line: Antibacterial activity against Bacillus subtilis at […] after 24 hrs by agar diffusion method. The assay is classed as functional. Put shortly:
as §2

Assay [10] deals with Rattus norvegicus. The experiment in a line: Antiinflammatory activity in Wistar rat assessed as protection against carrageenan-induced paw edema at 100 mg/kg, po administered 1 hr before carrageenan challenge measured after 4 hrs. The assay is classed as functional.
The test system of assay [11] is Rattus norvegicus. The experiment in a line: Antiinflammatory activity in Wistar rat assessed as protection against carrageenan-induced paw edema at 100 mg/kg, po administered 1 hr before carrageenan challenge measured after 3 hrs. The assay is classed as functional.
The test system of assay [12] is MCF7. Briefly: Cytotoxicity against estrogen receptor-positive human MCF7 cells assessed as inhibition of cell proliferation at 6 ug/ml after 24 hrs by MTT assay. The assay is classed as functional. Conditions: MCF7, 24 h. An outline of the steps: as §1
The test system of assay [13] is MCF7. Briefly: Cytotoxicity against estrogen receptor-positive human MCF7 cells assessed as inhibition of cell proliferation at 0.5 ug/ml after 24 hrs by MTT assay. The assay is classed as functional. As to conditions: MCF7, 24 h. Put shortly:
as §1

In assay [14] the test system is Pseudomonas aeruginosa. The experiment in a line: Antibacterial activity against Pseudomonas aeruginosa at 100 ug/[…] after 24 hrs by agar diffusion method. The assay is classed as functional. An outline of the steps:
as §2

The test system of assay [15] is Bacillus subtilis. Briefly: Antibacterial activity against Bacillus subtilis after 18 to 24 hrs by broth microdilution method. The assay is classed as functional.
Assay [16] relates to Escherichia coli. Briefly: Antibacterial activity against Escherichia coli at […] after 24 hrs by agar diffusion method. The assay is classed as functional. An outline of the steps:
as §2

Assay [17] relates to Escherichia coli. The experiment in a line: Antibacterial activity against Escherichia coli after 18 to 24 hrs by broth microdilution method. The assay is classed as functional.
For assay [18], the system named is MCF7. Briefly: Cytotoxicity against estrogen receptor-positive human MCF7 cells assessed as inhibition of cell proliferation at 1 ug/ml after 24 hrs by MTT assay. The assay is classed as functional. Conditions: MCF7, 24 h. Put shortly:
as §1

Assay [19] relates to MCF7. The experiment in a line: Cytotoxicity against estrogen receptor-positive human MCF7 cells assessed as inhibition of cell proliferation at 8 ug/ml after 24 hrs by MTT assay. The assay is classed as functional. As to conditions: MCF7, 24 h. Put shortly: as §1
Assay [20] deals with Rattus norvegicus. The experiment in a line: Antiinflammatory activity in Wistar rat assessed as protection against carrageenan-induced paw edema at 100 mg/kg, po administered 1 hr before carrageenan challenge measured after 1 hr. The assay is classed as functional.
The test system of assay [21] is MCF7. The experiment in a line: Cytotoxicity against estrogen receptor-positive human MCF7 cells assessed as inhibition of cell proliferation at 3 ug/ml after 24 hrs by MTT assay. The assay is classed as functional. As to conditions: MCF7, 24 h. Put shortly:
as §1

The test system of assay [22] is MCF7. Briefly: Cytotoxicity against estrogen receptor-positive human MCF7 cells assessed as inhibition of cell proliferation at 5 ug/ml after 24 hrs by MTT assay. The assay is classed as functional. Conditions: MCF7, 24 h. Put shortly:
as §1

Assay [23] relates to MCF7. The experiment in a line: Cytotoxicity against estrogen receptor-positive human MCF7 cells assessed as inhibition of cell proliferation at 10 ug/ml after 24 hrs by MTT assay. The assay is classed as functional. As to conditions: MCF7, 24 h. Put shortly: as §1
The subject of assay [24] is MCF7. The experiment in a line: Cytotoxicity against estrogen receptor-positive human MCF7 cells assessed as inhibition of cell proliferation at 25 ug/ml after 24 hrs by MTT assay. The assay is classed as functional. As to conditions: MCF7, 24 h. An outline of the steps:
as §1

In assay [25] the test system is MCF7. Briefly: Cytotoxicity against estrogen receptor-positive human MCF7 cells assessed as inhibition of cell proliferation at 50 ug/ml after 24 hrs by MTT assay. The assay is classed as functional. As to conditions: MCF7, 24 h. Put shortly:
as §1

Assay [26] deals with MCF7. The experiment in a line: Cytotoxicity against estrogen receptor-positive human MCF7 cells assessed as inhibition of cell proliferation at 2.5 ug/ml after 24 hrs by MTT assay. The assay is classed as functional. As to conditions: MCF7, 24 h. An outline of the steps: as §1
Assay [27] relates to MCF7. Briefly: Cytotoxicity against estrogen receptor-positive human MCF7 cells assessed as inhibition of cell proliferation at 0.1 ug/ml after 24 hrs by MTT assay. The assay is classed as functional. Conditions: MCF7, 24 h. Put shortly: as §1
The test system of assay [28] is MCF7. The experiment in a line: Cytotoxicity against estrogen receptor-positive human MCF7 cells assessed as inhibition of cell proliferation at 0.25 ug/ml after 24 hrs by MTT assay. As to conditions: MCF7, 24 h. The assay is classed as functional. An outline of the steps:
as §1

Each structure is given as a SMILES string. Converted amounts (≈) assume the structure as drawn.

As to `CC1=NN=C2OC(N)=C(C#N)C(c3ccc(Oc4nc(Cl)c(Cl)cc4Cl)cc3)C12` (centres undefined), the MIC (commonly the smallest concentration in the dilution series that meets the test's criterion for growth inhibition) with Staphylococcus aureus [1] was 3.12 mg/L (≈ 6.96 µM); in the assay on Pseudomonas aeruginosa [6], 3.12 mg/L (≈ 6.96 µM); against Bacillus subtilis [15], 6.25 mg/L (≈ 13.9 µM); in the assay on Escherichia coli [17], 1.56 mg/L (≈ 3.48 µM). Further, in the assay with MCF7 [2], the inhibition – broadly, the change of the read-out against control, counted positive when it falls – at 2 µg/mL was 31.9%. The IC50 (in general, the midpoint of a concentration-inhibition curve) with MCF7 [3] was 4.46 mg/L (≈ 9.95 µM). The Activity was determined as 67.1% with Rattus norvegicus [4]; 29.4% in the assay with Rattus norvegicus [7]; 54.9% in the assay on Rattus norvegicus [10]; 72% in the assay with Rattus norvegicus [11]; 50% in the assay on Rattus norvegicus [20]. For the same compound, the “inhibition zone (IZ)” value with Staphylococcus aureus [5] is reported as 15 mm; in the assay on Bacillus subtilis [9], 20 mm; in the assay on Pseudomonas aeruginosa [14], 14 mm; in the assay with Escherichia coli [16], 22 mm. Further, in the assay on MCF7 [8], the inhibition at 4 µg/mL was 42.5%. Moreover, the inhibition at 6 µg/mL in the assay with MCF7 [12] is 65.2%. The inhibition at 0.5 µg/mL with MCF7 [13] worked out at 5.34%. Further, in the assay on MCF7 [18], the inhibition at 1 µg/mL came out at 17.4%. Besides, the inhibition at 8 µg/mL with MCF7 [19] stood at 68.6%.

With `Cc1n[nH]c2c1C(c1cccs1)C(C#N)=C(N)O2` (centres undefined), the MIC against Staphylococcus aureus [1], in the assay with Pseudomonas aeruginosa [6], against Bacillus subtilis [15] and with Escherichia coli [17] was 3.12 mg/L (≈ 12.1 µM) each time. Further, the inhibition at 3 µg/mL with MCF7 [21] came out at 22%. Also, in the assay with MCF7 [2], the inhibition at 2 µg/mL is 19.1%. Further, in the assay on MCF7 [3], the IC50 is 4.44 mg/L (≈ 17.2 µM). In addition, the Activity with Rattus norvegicus [4] is 50.8%; in the assay on Rattus norvegicus [7], 23.5%; with Rattus norvegicus [10], 51.6%; in the assay on Rattus norvegicus [11], 64.5%; in the assay with Rattus norvegicus [20], 38.8%. Further, the “inhibition zone (IZ)” value was determined as 15 mm in the assay with Staphylococcus aureus [5], 18 mm with Bacillus subtilis [9], 14 mm with Pseudomonas aeruginosa [14] and 20 mm with Escherichia coli [16]. Also, the inhibition at 5 µg/mL in the assay on MCF7 [22] came to 61.7%. Also, the inhibition at 4 µg/mL in the assay with MCF7 [8] was determined as 41.8%. Besides, the inhibition at 1 µg/mL in the assay with MCF7 [18] stood at 0.28%.

`Cc1nn(-c2ccccc2)c2c1C1(C(=O)Nc3ccccc31)C(C#N)=C(N)O2` (centres undefined): the MIC against Staphylococcus aureus [1] turned out to be 3.12 mg/L (≈ 8.46 µM); in the assay on Pseudomonas aeruginosa [6], 6.25 mg/L (≈ 16.9 µM); in the assay with Bacillus subtilis [15], 3.12 mg/L (≈ 8.46 µM); in the assay on Escherichia coli [17] it was 3.12 mg/L (≈ 8.46 µM). Also, in the assay on MCF7 [23], the inhibition at 10 µg/mL was determined as 40.3%. Moreover, the IC50 in the assay on MCF7 [3] stood at 16.8 mg/L (≈ 45.4 µM). The Activity came out at 46.5% in the assay on Rattus norvegicus [4]; 23.5% in the assay on Rattus norvegicus [7]; 47.2% with Rattus norvegicus [10]; 68.8% with Rattus norvegicus [11]; 25% with Rattus norvegicus [20]. The “inhibition zone (IZ)” value with Staphylococcus aureus [5] was found to be 14 mm; in the assay on Bacillus subtilis [9] it was 19 mm; in the assay on Pseudomonas aeruginosa [14], 15 mm; with Escherichia coli [16], 21 mm. The inhibition at 5 µg/mL with MCF7 [22] amounted to 26.6%. Besides, in the assay on MCF7 [24], the inhibition at 25 µg/mL came to 64.6%. In addition, the inhibition at 1 µg/mL in the assay with MCF7 [18] worked out at 19.3%. The inhibition at 50 µg/mL in the assay on MCF7 [25] was determined as 86.5%.

Regarding `Cc1[nH]nc2c1C(c1cccc(Oc3ccccc3)c1)C(C#N)=C(N)O2` (centres undefined), in the assay with MCF7 [3], the IC50 is 1.63 mg/L (≈ 4.73 µM). The Activity was determined as 47.9% in the assay on Rattus norvegicus [4]; 17.6% in the assay with Rattus norvegicus [7]; 61.5% in the assay on Rattus norvegicus [10]; 66.6% in the assay on Rattus norvegicus [11]; 33.3% with Rattus norvegicus [20]. Besides, the inhibition at 2.5 µg/mL with MCF7 [26] turned out to be 68.6%. The “inhibition zone (IZ)” value in the assay with Staphylococcus aureus [5] is 7 mm; in the assay with Bacillus subtilis [9], 9 mm; with Pseudomonas aeruginosa [14], 11 mm; in the assay on Escherichia coli [16], 9 mm. Also, the inhibition at 5 µg/mL in the assay with MCF7 [22] worked out at 83.7%. Moreover, the inhibition at 0.5 µg/mL in the assay with MCF7 [13] is 20.2%. The inhibition at 0.1 µg/mL in the assay with MCF7 [27] is 8.26%. Moreover, the inhibition at 0.25 µg/mL in the assay with MCF7 [28] is 14%. The inhibition at 1 µg/mL in the assay with MCF7 [18] came to 43.5%.
